In the library only some 9.8% were active in any assay of this set; here they are far more common.
Rad51 HR inh = Rad51 (human) homologous recombination inhibition. 200,000 compounds, 0.085% hits. hRad51 DNA strand exchange, fluorescence dequenching. inhibition, % at 10 µM. Q06609. AID 1385;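 active = inhibition above 40% at the single screening dose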
Target sequence (Q06609 whole entry, looked up): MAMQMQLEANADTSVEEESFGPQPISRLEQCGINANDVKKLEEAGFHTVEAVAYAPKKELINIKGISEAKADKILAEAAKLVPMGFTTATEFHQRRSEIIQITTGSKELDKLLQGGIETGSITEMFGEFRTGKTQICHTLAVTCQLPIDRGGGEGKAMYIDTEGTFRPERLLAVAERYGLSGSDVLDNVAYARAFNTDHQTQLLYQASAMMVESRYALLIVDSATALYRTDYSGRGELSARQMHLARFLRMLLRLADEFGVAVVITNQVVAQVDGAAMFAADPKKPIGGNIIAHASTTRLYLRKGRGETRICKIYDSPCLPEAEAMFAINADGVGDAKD
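Assay system: Human Rad51 nucleoprotein filaments preassembled on unlabelled ssDNA | Reagent: Donor/quencher-labelled 47-bp dsDNA substrate | Doses: One concentration, 10 µM final | Times: 37 °C 15-min filament assembly, 30-min compound preincubation, 15-min exchange | Technique: Fluorescein emission 520 nm, excitation 485 nm | Benchmarks: Plate control and blank wells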
m-calpain inh = calpain II (pig) inhibition; purified calpain II, fluorogenic peptide substrate, 30 min; inhibition, % at 16 µM; 220,000 compounds, 0.37% hits;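 active = inhibition above about 50%, limit read from the data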
PMI act = phosphomannose isomerase (human) activation. P34949. purified human PMI, coupled resazurin fluorescence, 20 min; hits give high values; 1 = vehicle control, 0 substrate-free wells. activation factor at 20 µM. 190,000 compounds, 0.005% hits. AID 1214;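 active = activation factor of 2 or more at 20 µM, relative to plate controls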
WT yeast gro inh = growth inhibition of WT yeast, mitochondrial fusion screen; mitochondrial fusion phenotypic screen, WT strain; inhibition, % at 10 µM; 190,000 compounds, 2.1% hits; in the data active = inhibition above about 58%; tested in S. cerevisiae
PMI act hi M6P = increases human PMI activity with near-saturating mannose 6-phosphate; 190,000 compounds, 0.34% hits; P34949; coupled PMI enzyme assay, resazurin fluorescence, 20 min; hits give high values; 1 = untreated enzyme, 0 = substrate-free blank; activation factor at 20 µM; AID 1216;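 active = activation factor of 2 or more at 20 µM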
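Technique: Diaphorase-driven resazurin-to-resorufin fluorescence, excitation 544, emission 590 nm | Assay system: Human PMI in coupled enzyme assay | Times: Enzyme reaction with compound 20 min at room temperature | Medium: HEPES-buffered pH 7.4 with magnesium and detergent | Reagent: Mannose-6-phosphate 1.0 mM (near-saturating) plus 0.22 mM NADP+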
L major viab = inhibitors of Leishmania major promastigote growth; inhibition, % at 10 µM; 200,000 compounds, 9% hits; Leishmania major promastigotes, resazurin fluorescence viability; AID 1063; in the data active = inhibition above about 50%;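 also: promastigotes grown with compound for 44 hours at 28 °C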
Each line names hits and unclear results; the compound was inactive in the other large screens.

Cc1ccc(C)c(N2CCN(C(=O)c3ccc(Cn4c(=S)[nH]c5ccc(N6CCOCC6)cc5c4=O)cc3)CC2)c1	L major viab 99
COc1cc2c(cc1NC(=O)CN1CCN(S(=O)(=O)c3ccc(C)cc3)CC1)oc1ccccc12	none (no result: Rad51 HR inh)
O=C1COc2ccc(C(=O)CSc3ccccc3C(=O)O)cc2N1	none (no result: PMI act, WT yeast gro inh, PMI act hi M6P, L major viab)
O=C(O)C1C2C=CC(C2)C1C(=O)N1CCN(C/C=C/c2ccccc2)CC1 (stereo not drawn)	L major viab 88 (no result: Rad51 HR inh)
O=C(c1cccc(Cl)c1)N1CCN(c2ccccn2)CC1	none
Cc1ccc(NC(=O)CSc2nnc(C3CC3)n2N)cc1S(=O)(=O)N1CCOCC1	none
CCCCN(C)S(=O)(=O)c1ccc(C(=O)N(CCN(C)C)c2nc3ccc(C)cc3s2)cc1	none
COc1cccc(CN2CCN(C(=S)NCc3ccc(Cl)cc3)CC2)c1	WT yeast gro inh 67, L major viab 89
O=C(COc1cccc(Br)c1)NN=C1c2ccccc2-c2ccccc21	none
COc1ccc(N(C(=O)c2ccco2)S(=O)(=O)c2cc(Cl)c(Cl)cc2Cl)cc1	m-calpain inh 53.7, WT yeast gro inh 58.7
COc1ccc(-c2cc(C(=O)Nc3c(Cl)cc(Cl)cc3Cl)c3ccccc3n2)cc1OC	none (no result: Rad51 HR inh)
C=CCN(c1ccccc1Cl)S(=O)(=O)c1cccc(C(=O)OCC(=O)N(C)C2CCS(=O)(=O)C2)c1 (stereo not drawn)	none
COCCCNC(=S)NCCCNc1nc2cc(C)cc(C)c2cc1C#N	PMI act hi M6P 2.5 (no result: Rad51 HR inh)
NC(=O)c1ccc(NC(=O)CSc2nnc(-c3ccncc3)n2Cc2ccco2)cc1	none (no result: PMI act, WT yeast gro inh, PMI act hi M6P, L major viab)
COc1ccc(C2Nc3ccc4ccccc4c3-c3c2c(=O)oc2ccccc32)cc1 (stereo not drawn)	L major viab 100
Cc1ccc(Nc2nc(-c3ccc(S(=O)(=O)N4CCCC4)cc3)cs2)cc1C	L major viab 90.0
COC(=O)c1ccc(NC(=O)CCN2C(=O)CSC2=O)cc1	none
S=C(NCc1ccccc1)NCc1ccc(CNC(=S)NCc2ccccc2)cc1	none (no result: Rad51 HR inh)
CCc1ccc(NC(=S)N2CCNC(=O)C2CC(=O)OC)cc1 (stereo not drawn)	none
COc1ccc2c(c1)C1=C(CC2)C(c2ccc(C)cc2)NC(=S)N1 (stereo not drawn)	WT yeast gro inh 80
Cn1nnnc1SCc1nc2scc(-c3ccccc3)c2c(=O)[nH]1	none (no result: PMI act, WT yeast gro inh, PMI act hi M6P, L major viab)
Nc1c(S(=O)(=O)c2cccs2)c2nc3ccccc3nc2n1Cc1cccs1	none
COCCNCCCCOc1c(Cl)cc(C)cc1Br	L major viab 98
Cc1cccc(C(=O)N(c2ccccn2)C(C)c2ccco2)c1 (stereo not drawn)	L major viab 56.5
C=CCn1c(SCc2csc(C)n2)nc2sc3c(c2c1=O)CCCC3	WT yeast gro inh 70 (no result: Rad51 HR inh)
O=C(Sc1nnnn1C1CCCCC1)c1cccs1	PMI act hi M6P 2.2
CC(=O)N1CCCN(Cc2cn(-c3cc(C)ccc3C)nc2-c2ccccc2)CC1	none
COC1=C(Nc2ccc(OC)cc2)C(=O)c2ccccc2C1=O	L major viab 69
Fc1ccc2c(c1)C(c1ccncc1)=NNC(c1cccnc1)=N2	none
O=C(NCc1ccccc1)C1=C[C@@H](c2coc3ccccc3c2=O)C[C@@H](OCc2ccc(CO)cc2)O1	none
O=C(COc1ccccc1)NCC(=O)Nc1cccc2ccccc12	none
COc1ccc(N=C2SC(CC(=O)Nc3ccccc3)C(=O)N2CC2CCCO2)cc1 (stereo not drawn)	L major viab 63.4
O=C(NCCN1CCOCC1)c1ccc(N2CCCC2)c([N+](=O)[O-])c1	none
COc1cccc(C2NC(=S)NC3=C2CCc2ccccc23)c1 (stereo not drawn)	none
Cc1nn(-c2cc(C)c3ccccc3n2)c2c1C1C(C2)C1(C)C (stereo not drawn)	WT yeast gro inh 63
O=C(c1ccc(N2CCCC2=O)cc1)N1CCCCCC1	m-calpain inh 84
CC(C)(C)C1CCC(OC(=O)C[N+]2(C)CCCCC2)CC1 (stereo not drawn)	L major viab 75
O=C(/C=C/c1ccccc1)c1ccc2c3c(cccc13)CC2	L major viab 71
Cc1cccc(N2CCN(C(=O)Cn3cnc4c3c(=O)n(C)c(=O)n4C)CC2)c1C	none
CSc1cccc(NC(=S)N2CCC(N(C)C3CCCCC3)CC2)c1	L major viab 88
Cc1cc(C)c(S(=O)(=O)N2CCCOC2CNC(=O)C(=O)NCCc2c[nH]c3ccccc23)c(C)c1 (stereo not drawn)	L major viab 93
O=C(NCC(c1cccnc1)N1CCN(c2ccccc2)CC1)c1ccc2c(c1)OCO2 (stereo not drawn)	L major viab 88
COc1ccc(-c2cn(-c3ccc(OC)cc3)c3[n+]2-c2ccccc2CC3)cc1	L major viab 100
COc1ccc(/C=C2\SC(=O)N(CCNC(=O)Cc3coc4cc(OC)ccc34)C2=O)cc1	L major viab 59.1
CC(=O)c1ccc(OCc2cc([N+](=O)[O-])cc3c2OCOC3)cc1	L major viab 75
Cc1ccccc1NS(=O)(=O)c1cc(C(=O)NCCC2=CCCCC2)ccc1C	none
O=C(NCCC1=CCCCC1)c1ccc(Br)o1	none
O=C(NC12CC3CC(CC(C3)C1)C2)c1ccc(-c2ccccc2Cl)o1	none
CCN(CCNC(=O)C1CCN(S(=O)(=O)c2c(C)noc2C)CC1)c1ccccc1	L major viab 98 (no result: Rad51 HR inh)
C/C(CC(=O)Nc1cccnc1)=N\NC(=O)C(C)Oc1ccc(Cl)cc1Cl (stereo not drawn)	none (no result: PMI act, WT yeast gro inh, PMI act hi M6P, L major viab)
COc1ccc(C(=O)N2c3ccccc3C=CC2C#N)cc1 (stereo not drawn)	none
COc1cccc(NC(=O)c2ccc(CN3CCN(c4ccccc4)CC3)cc2)c1	none
Cc1nn(CC(=O)NCc2cccnc2)c(=O)c2ccccc12	L major viab 51.4
Cc1ccc(NCC(=O)c2ccc([N+](=O)[O-])cc2)cc1	none
O=C(NC(=S)Nc1ccc(CN2CCOCC2)cc1)c1ccc(-c2ccc(Cl)cc2)o1	none (no result: Rad51 HR inh, PMI act, WT yeast gro inh, PMI act hi M6P, L major viab)
Cc1ccccc1OCCC(=O)Nc1ccc(F)c(Cl)c1	L major viab 68
COc1cc(CNC2CCCC2)cc(Cl)c1OCc1ccccc1Cl	L major viab 100
CCCCN(Cc1ccco1)C(=O)c1cc2c(=O)[nH]c3ccc(C)cc3c2s1	none
c1ccc(-c2cnnc(-c3ccccn3)n2)cc1	none (no result: m-calpain inh, PMI act, WT yeast gro inh, PMI act hi M6P, L major viab)
O=c1c2ccccc2cnn1Cc1n[nH]c(=S)n1-c1ccccc1	none
CCOc1cc([N+](=O)[O-])cc2c1C(=O)Nc1ccccc1O2	none
COc1cc(CNn2c(C)n[nH]c2=S)cc(Br)c1OCc1ccc(F)cc1	none (no result: Rad51 HR inh)
O=C(Nc1ncc(S(=O)(=O)c2ccc([N+](=O)[O-])cc2)s1)c1cccc2ccccc12	L major viab 100
COc1ccccc1NC(=O)COC(=O)c1ccc2c(c1)nc(C)n2-c1ccccc1	L major viab 57
O=C(Nc1cc(S(=O)(=O)N2CCCCC2)ccc1O)c1ccccc1NS(=O)(=O)c1ccc(F)c(F)c1	none
